Experimental data collected from several papers.
Each line is one published result; the experiments were not run side by side.

Structure (SMILES) | tested on | assay | test system | conditions | endpoint | value
COc1ccc(NC(=O)NCc2cn(Cc3ccc(Cl)cc3)nn2)cc1 | L02 | cell growth or viability, CCK-8 |  | 50 µM, 72 h | viability | 121%
CC(C)n1c(C2CCNCC2)nc2c([N+](=O)[O-])c(Br)c(Br)cc21 |  |  | human, plasma | oral, 150 mg, patients | Cmax | 249 ng/mL
COc1ccc2c(c1)CN(C(=O)CCN1CCC(Cc3ccccc3)CC1)CC[S@@+]2[O-] |  |  | male human, plasma | intravenous, 0.4 mg/kg, healthy volunteers | Cmax | 1080 ng/mL
O=C(NCc1cn(Cc2ccc(Cl)cc2)nn1)Nc1ccc(Cl)cc1 | L02 | cell growth or viability, CCK-8 |  | 50 µM, 72 h | viability | 127%
COc1ccc(NC(=O)Nc2ccc(-c3cn(Cc4cccc(Cl)c4)nn3)cc2)cc1 | L02 | cell growth or viability, CCK-8 |  | 50 µM, 72 h | viability | 114%
O=C(Nc1ccc(Cl)cc1)Nc1ccc(-c2cn(Cc3cccc(Cl)c3)nn2)cc1 | L02 | cell growth or viability, CCK-8 |  | 50 µM, 72 h | viability | 92.6%
COc1ccc(-c2c(Nc3ccccn3)[nH]c3c(C4=CCCCC4)c(-c4ccccc4)nn3c2=O)cc1 |  |  | human, plasma | oral, 200 mg twice daily, multiple doses, patients | Cmax | 13600 ng/mL
COc1ccc(NC(=O)NCc2cn(Cc3ccccc3C)nn2)cc1 | L02 | cell growth or viability, CCK-8 |  | 50 µM, 72 h | viability | 124%
O=C(Nc1ccc(-c2cn(Cc3ccc(Cl)cc3)nn2)cc1)Nc1ccccc1Br | L02 | cell growth or viability, CCK-8 |  | 50 µM, 72 h | viability | 113%
COc1ccc(NC(=O)NCc2cn(Cc3ccc(Br)cc3)nn2)cc1 | L02 | cell growth or viability, CCK-8 |  | 50 µM, 72 h | viability | 119%
CNC(C)(C)COCC(=O)N1CCC[C@H](C(=O)NCc2nc(-c3ccc(C(F)(F)F)cc3)cs2)C1 |  |  | Caco-2 |  | efflux ratio | 180
O=C(COc1ccc(Cl)cc1)NC12CC(c3nnc([C@H]4C[C@@H](OC(F)(F)F)C4)o3)(C1)C2 |  |  | human, plasma | oral, 100 mg, single dose, fasted, healthy volunteers | Cmax | 1180 nM
